Experiment [1] concerns Rattus norvegicus. The experiment is described as follows: The compound was tested in vivo for biochemical effect against the changes in different brain area levels of 5-HTP in reserpinized rat limbic system at dose 50 uM/kg; Partial effect. The experiment is classed as functional, organism-based.
The test system of experiment [2] is Rattus norvegicus. The experiment in a line: The compound was tested in vivo for biochemical effect against the changes in different brain area levels of 5-HTP in reserpinized rat corpus striatum at does 50 uM/kg; Partial effect. Format: functional, organism-based.
Experiment [3] deals with D(2) dopamine receptor (Rattus norvegicus, UniProt P61169). The experiment is described as follows: In vitro binding affinity against cloned mammalian Dopamine receptor D2 expressed in CHO cells using [3H]U-86170 as radioligand. The experiment is classed as cell-based. The method in brief:
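Membranes from CHO cells (20-60 μg protein) in 20 mM HEPES, 10 mM MgSO4, pH 7.4. Nonspecific binding defined with excess haloperidol. 11 concentrations, each in duplicate. Incubated 1 h at room temperature, then filtered and counted. IC50 from a one-site competition fit, converted to Ki by Cheng-Prusoff.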

Experiment [4] has as its system Rattus norvegicus. The experiment is described as follows: (§1) The compound was tested in vivo for biochemical effect against the changes in different brain area levels of DOPA in reserpinized rat hemispheres (mainly cortex)at does 50 uM/kg; Inactive. The experiment is classed as functional, organism-based.
For experiment [5], the system named is Rattus norvegicus. The experiment in a line: The compound was tested in vivo for biochemical effect against the changes in different brain area levels of DOPA in reserpinized rat limbic system; Inactive. The experiment is classed as functional, organism-based.
The test system of experiment [6] is Rattus norvegicus. The experiment in a line: The compound was tested in vivo for biochemical effect against the changes in different brain area levels of 5-HTP in reserpinized rat hemispheres (mainly cortex)at does 50 uM/kg; Partial effect. The experiment is classed as functional, organism-based.
Experiment [7] deals with Rattus norvegicus. The experiment in a line: The compound was tested in vivo for biochemical effect against the changes in different brain area levels of DOPA in reserpinized rat corpus striatum at does 50 uM/kg; Inactive. The experiment is classed as functional, organism-based.
The test system of experiment [8] is Rattus norvegicus. The experiment is described as follows: The compound was tested in vivo for biochemical effect against the changes in different brain area levels of DOPA in reserpinized rat hemispheres (mainly cortex); inactive at the highest dose tested (3.1). Format: functional, organism-based. The gist of the method: (§2)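 Male Sprague-Dawley rats (200-300 g) pretreated with reserpine 5 mg/kg sc 18 h before. Injection volume 5 mL/kg, test solutions at neutral pH. DOPA and 5-HTP in limbic system, striatum and hemispheres measured by HPLC with electrochemical detection. Dose-response curves from four to six dose levels (n = 4) per brain area.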

For experiment [9], the system named is Rattus norvegicus. The experiment is described as follows: In vivo changes in different brain area levels of 5-HTP in reserpinized rat limbic system. The experiment is classed as functional. The gist of the method: (§3)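 Male Sprague-Dawley rats (200-300 g) pretreated with reserpine 5 mg/kg sc 18 h before. Injection volume 5 mL/kg at neutral pH. Brain-region 5-HTP measured by HPLC with electrochemical detection. Dose-response curves used four to six doses, n = 4.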

Experiment [10] has as its system Rattus norvegicus. The experiment in a line: The compound was tested in vivo for biochemical effect against the changes in different brain area levels of DOPA in reserpinized rat corpus striatum at dose 50 uM/kg; Inactive. The experiment is classed as functional, organism-based. The gist of the method:
as §2

Experiment [11] concerns Rattus norvegicus. The experiment is described as follows: The compound was tested in vivo for biochemical effect against the changes in different brain area levels of DOPA in reserpinized rat limbic system at does 50 uM/kg; Inactive. Format: functional, organism-based. The method in brief: as §2
The subject of experiment [12] is Rattus norvegicus. The experiment is described as follows: In vivo for biochemical effect against brain area levels of 5-HTP in reserpinized rat hemispheres (mainly cortex). Format: functional. The gist of the method:
as §2

The subject of experiment [13] is Rattus norvegicus. The experiment is described as follows: In vivo changes in different brain area levels of 5-HTP in reserpinized rat corpus striatum. Format: functional. The gist of the method:
as §3

Experiment [14] has as its system Rattus norvegicus. Described as §1. The experiment is classed as functional, organism-based. The method in brief: as §2
This is another data set of the same source.

For experiment [15], the target named is D(3) dopamine receptor (Rattus norvegicus) (UniProt P19020). The experiment is described as follows: The compound was tested in vitro for binding affinity against cloned mammalian Dopamine receptor D3 expressed in CHO cells by, using [3H]-spiperone as radioligand. The experiment is classed as cell-based. The settings on record: concentration not given here. The gist of the method: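 Cloned D3 receptor came from CHO cell membranes (20-60 μg protein). These were incubated 1 h at room temperature with [3H]spiperone (123 Ci/mmol, 0.5 nM) in 20 mM HEPES, 10 mM MgCl2, 150 mM NaCl, 1 mM EDTA, pH 7.4. Excess haloperidol defined nonspecific binding. There were 11 concentrations in duplicate. After filtration and scintillation counting, IC50 came from a one-site competition fit and Ki from Cheng-Prusoff.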
D(3) dopamine receptor (Rattus norvegicus), sequence (P19020 whole entry): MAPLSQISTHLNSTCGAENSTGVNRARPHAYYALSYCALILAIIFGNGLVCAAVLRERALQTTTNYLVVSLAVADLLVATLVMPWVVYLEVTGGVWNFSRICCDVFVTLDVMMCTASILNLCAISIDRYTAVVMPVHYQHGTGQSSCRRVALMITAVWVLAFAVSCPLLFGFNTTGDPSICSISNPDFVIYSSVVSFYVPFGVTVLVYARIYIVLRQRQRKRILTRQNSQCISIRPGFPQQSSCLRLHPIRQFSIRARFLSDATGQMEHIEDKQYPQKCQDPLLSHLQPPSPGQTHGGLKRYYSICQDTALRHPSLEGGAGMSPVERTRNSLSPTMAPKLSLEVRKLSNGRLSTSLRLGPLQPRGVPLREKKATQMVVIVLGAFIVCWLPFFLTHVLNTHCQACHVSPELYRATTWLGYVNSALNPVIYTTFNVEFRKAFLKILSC

Experiment [16] has as its target 5-hydroxytryptamine receptor 1B (Homo sapiens, UniProt P28222). The experiment is described as follows: In vitro binding affinity against cloned mammalian 5-hydroxytryptamine 1D receptor beta expressed in CHO cells, by using [3H]5-HT as radioligand. Format: cell-based. The gist of the method: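 Membranes from CHO cells stably expressing the cloned receptor, made by mechanical disruption in ice-cold Tris/EDTA/EGTA pH 7.4 and differential centrifugation. [3H]serotonin at 1.7 nM in 50 mM Tris, 5 mM MgCl2, 0.1% ascorbic acid, pH 7.4. 11 drug concentrations in duplicate, 1 h at room temperature protected from light, then filtration. Excess serotonin defines nonspecific binding. One-site IC50 fit, Ki by Cheng-Prusoff.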

Experiment [17] has as its target D(3) dopamine receptor (Rattus norvegicus, UniProt P19020). The experiment is described as follows: In vitro binding affinity against cloned mammalian Dopamine receptor D3 expressed in CHO cells by, using [3H]-spiperone as radioligand. The settings on record: read-out: Ki. The experiment is classed as cell-based.
For experiment [18], the system named is Rattus norvegicus. The experiment in a line: The compound was tested in vivo for biochemical effect against the changes in different brain area levels of DOPA in reserpinized rat limbic system at dose 12.5 uM/kg; Partial effect. The experiment is classed as functional, organism-based. The method in brief:
as §2

The test system of experiment [19] is Rattus norvegicus. The experiment is described as follows: The compound was tested in vivo for biochemical effect against the changes in different brain area levels of DOPA in reserpinized rat hemispheres (mainly cortex) at dose 12.5 uM/kg; Inactive. Format: functional, organism-based. The method in brief: as §2
The subject of experiment [20] is Rattus norvegicus. The experiment in a line: The compound was tested in vivo for biochemical effect against the changes in different brain area levels of DOPA in reserpinized rat corpus striatum at dose 12.5 uM/kg; Partial effect. The experiment is classed as functional, organism-based. The method in brief:
as §2

The test system of experiment [21] is Rattus norvegicus. The experiment in a line: The compound was tested in vivo for biochemical effect against the changes in different brain area levels of DOPA in reserpinized rat limbic system at dose 50 uM/kg; Inactive. The experiment is classed as functional, organism-based.
The target of experiment [22] is 5-hydroxytryptamine receptor 1D (Homo sapiens, UniProt P28221). The experiment is described as follows: In vitro binding affinity against cloned mammalian 5-hydroxytryptamine 1D receptor alpha expressed in CHO cells, by using [3H]5-HT as radioligand. The experiment is classed as cell-based. The method in brief:
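Competition binding on CHO-cell membranes (20-60 μg protein) in 50 mM Tris, 5 mM MgCl2, 0.1% ascorbic acid, pH 7.4. Nonspecific binding defined with excess serotonin. 11 drug concentrations, each in duplicate. Incubated 1 h at room temperature, protected from light, then filtered and scintillation counted. IC50 taken from a one-site fit; Ki by Cheng-Prusoff.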

Experiment [23] concerns Rattus norvegicus. The experiment is described as follows: The compound was tested in vivo for biochemical effect against the changes in different brain area levels of DOPA in reserpinized rat hemispheres (mainly cortex)at dose 50 uM/kg; Inactive. The experiment is classed as functional, organism-based.

Active and inactive are the calls of the source. The calls are words filed in the database; no cut-off is given here.

5-hydroxytryptamine receptor 1B, sequence (P28222 whole entry): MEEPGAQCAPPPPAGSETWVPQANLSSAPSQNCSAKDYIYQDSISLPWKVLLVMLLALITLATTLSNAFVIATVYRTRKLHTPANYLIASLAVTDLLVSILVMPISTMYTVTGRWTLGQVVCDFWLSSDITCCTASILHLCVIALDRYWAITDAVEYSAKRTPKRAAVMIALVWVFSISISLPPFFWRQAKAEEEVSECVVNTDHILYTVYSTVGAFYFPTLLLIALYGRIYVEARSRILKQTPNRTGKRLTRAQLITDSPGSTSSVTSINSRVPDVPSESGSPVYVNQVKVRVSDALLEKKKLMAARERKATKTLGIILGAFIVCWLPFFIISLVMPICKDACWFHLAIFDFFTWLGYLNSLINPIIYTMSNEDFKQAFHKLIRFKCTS
D(2) dopamine receptor, sequence (P61169 whole entry): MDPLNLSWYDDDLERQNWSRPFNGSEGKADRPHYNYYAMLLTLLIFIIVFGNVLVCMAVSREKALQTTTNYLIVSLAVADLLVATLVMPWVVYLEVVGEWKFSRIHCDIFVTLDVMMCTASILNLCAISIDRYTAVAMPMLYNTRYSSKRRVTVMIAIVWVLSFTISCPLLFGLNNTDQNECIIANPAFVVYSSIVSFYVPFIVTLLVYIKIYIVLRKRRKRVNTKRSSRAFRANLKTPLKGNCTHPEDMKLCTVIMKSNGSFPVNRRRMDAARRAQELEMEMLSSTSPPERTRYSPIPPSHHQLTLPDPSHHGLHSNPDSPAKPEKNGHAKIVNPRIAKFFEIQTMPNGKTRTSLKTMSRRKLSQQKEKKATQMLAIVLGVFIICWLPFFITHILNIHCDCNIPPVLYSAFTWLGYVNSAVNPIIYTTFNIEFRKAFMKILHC
D(3) dopamine receptor, sequence (P19020 whole entry): as the sequence (P19020 whole entry) above
5-hydroxytryptamine receptor 1D, sequence (P28221 whole entry): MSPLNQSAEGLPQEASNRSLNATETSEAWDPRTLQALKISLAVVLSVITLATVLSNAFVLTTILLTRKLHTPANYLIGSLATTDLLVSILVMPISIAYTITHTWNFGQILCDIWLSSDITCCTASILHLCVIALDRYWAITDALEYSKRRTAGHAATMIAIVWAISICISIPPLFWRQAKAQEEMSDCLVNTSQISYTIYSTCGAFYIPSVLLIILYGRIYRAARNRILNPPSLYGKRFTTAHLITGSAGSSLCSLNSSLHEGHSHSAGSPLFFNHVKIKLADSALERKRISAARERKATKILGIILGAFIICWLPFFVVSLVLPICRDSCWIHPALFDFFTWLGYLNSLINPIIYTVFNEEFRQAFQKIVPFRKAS

A word on the ED50: it is the dose at which the effect has come halfway, by size or by number of responders. As a reminder, the Ki is the dissociation constant of the complex between target and ligand, obtained from inhibition or displacement. Consider `CCCN(CCC)CC1CCc2ccc3[nH]cc(C=O)c3c2C1` (stereo unspecified), for which the ED50 entry in experiment [1], in experiment [2] and in experiment [6] was “Weak activity” in each case. Moreover, the Ki entry in experiment [3] (cho) is on record as “Not Active”. Besides, the ED50 result in experiment [4], in experiment [5] and in experiment [7] was “inactive” throughout.

With `CCCN(CCC)[C@@H]1CCc2ccc3[nH]ccc3c2C1`, the ED50 result in experiment [8] was “inactive”.

Regarding `CN(C)[C@H]1CCc2ccc3[nH]cc(C=O)c3c2C1`, the ED50 in [9] was 13.1 µmol/kg; in experiment [12], 15.3 µmol/kg; in experiment [13] it was 12.1 µmol/kg. The ED50 entry in [10], in [11] and in experiment [14] was “inactive” throughout. The Ki in experiment [3] (read-out: Ki) worked out at 0.25 µM.

As usually defined, the inhibition is the share of the control response that was lost under treatment. A higher inhibition goes with strong suppression. In [15], `CN(C)[C@H]1CCc2ccc3[nH]ccc3c2C1` registered an inhibition of less than 45%. Besides, the Ki in experiment [16] stood at 1.69 µM.

Take `CN(C)[C@@H]1CCc2ccc3[nH]cc(C=O)c3c2C1`: the ED50 in [9] was 2.9 µmol/kg; in [12] it was 0.56 µmol/kg; in [18], “Weak activity”; in experiment [20], “Weak activity”; in [13], 0.95 µmol/kg. Also, the Ki in [17] was found to be 0.265 µM; in [3] (read-out: Ki), 0.013 µM; in [16], 0.02 µM. The ED50 entry in [19] was “inactive”.

Take `CCCN(CCCOc1cccc(Cl)c1)C1CCc2ccc3[nH]cc(C=O)c3c2C1` (stereo unspecified): the ED50 was 4.79 µmol/kg in experiment [9], 5.12 µmol/kg in [12] and 4.01 µmol/kg in experiment [13]. The ED50 result in experiment [21], in experiment [10] and in experiment [23] was “inactive” in each case. Moreover, the Ki in [17] was 0.159 µM; in experiment [22] it was 0.0051 µM; in experiment [3] (read-out: Ki) it was 0.028 µM; in experiment [16], 0.187 µM.
